According to ChEMBL document CHEMBL4393684, “Benzoic acid-derived nitrones: A new class of potential acetylcholinesterase inhibitors and neuroprotective agents” (Eur J Med Chem, 2019):
Active and inactive are the calls of the source. The calls are words filed in the database; no cut-off is given here.

What was measured:
[1] = target: Cholinesterase (Equus caballus) (UniProt P81908); test: Inhibition of equine serum BChE using butyrylthiocholine iodide as substrate at 50 uM incubated for 5 mins followed by substrate addition measured for 5 mins by Ellman's method
How it was run: (§1)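 Ellman's colorimetric method. AChE came from Electrophorus electricus and BChE from equine serum. Compounds were tested up to 50 μM, the highest concentration.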

[2] = target: Acetylcholinesterase (Electrophorus electricus) (UniProt O42275); test: Inhibition of electric eel AChE using acetylthiocholine iodide as substrate at 50 uM incubated for 5 mins followed by substrate addition measured for 5 mins by Ellman's method; how it was run: as §1
SH-SY5Y [3] = test: Cytotoxicity against human SH-SY5Y cells assessed as reduction in cell viability at 1 to 50 uM incubated for 24 hrs by MTT assay; type: cell-based
How it was run: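 Differentiated human SH-SY5Y neuroblastoma cells were exposed in culture medium to 1, 10 and 50 μM for 24 h. Viability was read as metabolic activity by MTT reduction. Untreated cells served as control, and results are mean % of untreated controls ± SEM (n = 4).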

HepG2 = test: Cytotoxicity against human HepG2 cells assessed as reduction in cell viability at 1 to 50 uM incubated for 24 hrs by resazurin dye based fluorescence assay; conditions: hepg2, 24 h
How it was run: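 HepG2 hepatocellular carcinoma cells were exposed in culture medium to 1, 10 and 50 μM. Viability was measured as metabolic activity by resazurin reduction. Results are mean % of untreated control cells ± SEM (n = 4).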

SH-SY5Y [4] = test: Neuroprotective activity against t-BHP-induced oxidative stress in human SH-SY5Y cells assessed as metabolic stability at 10 to 100 uM incubated for 24 hrs by resazurin dye based fluorescence assay relative to control; type: functional
How it was run: (§2)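 Differentiated SH-SY5Y cells were given test compounds at 10, 50 and 100 μM. Two protocols were used: 24 h compound pre-incubation then stressor, or stressor first then 24 h compound. Stressors were H2O2 1 mM, t-BHP 200 μM, ROT/AA 1 μM or DOX 1 μM, each for 4 h. Resazurin reduction was read as % of untreated control, four independent experiments, one-way ANOVA.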

SH-SY5Y [5] = test: Neuroprotective activity against ROT/AA-induced oxidative stress in human SH-SY5Y cells assessed as metabolic stability at 10 to 100 uM incubated for 24 hrs by resazurin dye based fluorescence assay relative to control; type: functional; how it was run: as §2
[6] = target: Acetylcholinesterase (Electrophorus electricus) (UniProt O42275); test: Mixed inhibition of electric eel AChE assessed as decrease in Km of substrate at 7.5 to 30 uM using acetylthiocholine iodide as substrate incubated for 5 mins followed by substrate addition measured for 5 mins by double reciprocal Lineweaver-Burk plot analysis
SH-SY5Y [7] = test: Neuroprotective activity against H2O2-induced oxidative stress in human SH-SY5Y cells assessed as metabolic stability at 10 to 100 uM incubated for 24 hrs by resazurin dye based fluorescence assay relative to control; type: functional; how it was run: as §2
[8] = target: Acetylcholinesterase (Electrophorus electricus) (UniProt O42275); test: Mixed inhibition of electric eel AChE assessed as decrease in Vmax of substrate at 7.5 to 30 uM using acetylthiocholine iodide as substrate incubated for 5 mins followed by substrate addition measured for 5 mins by double reciprocal Lineweaver-Burk plot analysis
SH-SY5Y [9] = test: Neuroprotective activity against DOX-induced oxidative stress in human SH-SY5Y cells assessed as metabolic stability at 10 to 100 uM incubated for 24 hrs by resazurin dye based fluorescence assay relative to control; type: functional; how it was run: as §2
[10] = target: Acetylcholinesterase (Electrophorus electricus) (UniProt O42275); test: Noncompetitive inhibition of electric eel AChE assessed as effect on Km of substrate at 5 to 20 uM using acetylthiocholine iodide as substrate incubated for 5 mins followed by substrate addition measured for 5 mins by double reciprocal Lineweaver-Burk plot analysis
[11] = target: Acetylcholinesterase (Electrophorus electricus) (UniProt O42275); test: Noncompetitive inhibition of electric eel AChE assessed as decrease in Vmax for substrate at 5 to 20 uM using acetylthiocholine iodide as substrate incubated for 5 mins followed by substrate addition measured for 5 mins by double reciprocal Lineweaver-Burk plot analysis
Acetylcholinesterase = Acetylcholinesterase (Electrophorus electricus, UniProt O42275); test: Inhibition of electric eel AChE assessed as inhibition constant using acetylthiocholine iodide as substrate pretreated for 5 mins followed by substrate addition measured for 5 mins by Dixon plot analysis
SH-SY5Y [12] = test: Neuroprotective activity against t-BHP-induced oxidative stress in human SH-SY5Y cells assessed as metabolic stability incubated for 24 hrs by resazurin dye based fluorescence assay relative to control; type: functional, cell-based; how it was run: as §2

Cholinesterase (Equus caballus), sequence (P81908 whole entry): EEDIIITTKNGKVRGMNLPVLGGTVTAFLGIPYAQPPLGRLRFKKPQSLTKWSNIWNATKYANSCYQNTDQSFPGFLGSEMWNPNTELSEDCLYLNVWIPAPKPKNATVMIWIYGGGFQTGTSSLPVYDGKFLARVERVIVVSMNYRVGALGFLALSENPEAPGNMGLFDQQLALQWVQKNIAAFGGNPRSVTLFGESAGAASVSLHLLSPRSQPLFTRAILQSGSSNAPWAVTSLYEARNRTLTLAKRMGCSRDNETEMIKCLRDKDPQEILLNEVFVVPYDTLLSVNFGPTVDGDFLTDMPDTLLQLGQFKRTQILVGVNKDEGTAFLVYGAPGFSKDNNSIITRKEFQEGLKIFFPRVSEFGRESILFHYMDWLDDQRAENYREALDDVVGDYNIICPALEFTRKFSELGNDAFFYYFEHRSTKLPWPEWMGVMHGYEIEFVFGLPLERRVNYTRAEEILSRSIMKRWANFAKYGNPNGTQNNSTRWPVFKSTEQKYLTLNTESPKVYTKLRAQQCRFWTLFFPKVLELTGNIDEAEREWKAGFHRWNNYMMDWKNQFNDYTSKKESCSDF
Acetylcholinesterase (Electrophorus electricus), sequence (O42275 24-633 limits assumed): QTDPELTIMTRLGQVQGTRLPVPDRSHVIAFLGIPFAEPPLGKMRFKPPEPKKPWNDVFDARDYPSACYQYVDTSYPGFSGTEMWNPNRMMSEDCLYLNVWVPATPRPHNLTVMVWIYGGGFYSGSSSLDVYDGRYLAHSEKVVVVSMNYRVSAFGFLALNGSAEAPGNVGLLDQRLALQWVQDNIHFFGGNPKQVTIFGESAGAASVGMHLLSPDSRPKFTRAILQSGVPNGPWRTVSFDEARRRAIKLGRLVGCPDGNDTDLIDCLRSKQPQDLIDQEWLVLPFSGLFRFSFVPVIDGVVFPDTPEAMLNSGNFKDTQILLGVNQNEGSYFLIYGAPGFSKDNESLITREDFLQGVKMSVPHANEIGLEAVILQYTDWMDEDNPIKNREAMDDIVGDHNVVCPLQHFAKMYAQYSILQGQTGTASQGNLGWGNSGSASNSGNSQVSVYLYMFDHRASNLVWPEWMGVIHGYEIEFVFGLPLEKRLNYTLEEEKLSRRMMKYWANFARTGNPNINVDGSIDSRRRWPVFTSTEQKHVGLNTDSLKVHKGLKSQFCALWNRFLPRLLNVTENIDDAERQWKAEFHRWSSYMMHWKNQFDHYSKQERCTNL
Acetylcholinesterase, sequence (O42275 whole entry): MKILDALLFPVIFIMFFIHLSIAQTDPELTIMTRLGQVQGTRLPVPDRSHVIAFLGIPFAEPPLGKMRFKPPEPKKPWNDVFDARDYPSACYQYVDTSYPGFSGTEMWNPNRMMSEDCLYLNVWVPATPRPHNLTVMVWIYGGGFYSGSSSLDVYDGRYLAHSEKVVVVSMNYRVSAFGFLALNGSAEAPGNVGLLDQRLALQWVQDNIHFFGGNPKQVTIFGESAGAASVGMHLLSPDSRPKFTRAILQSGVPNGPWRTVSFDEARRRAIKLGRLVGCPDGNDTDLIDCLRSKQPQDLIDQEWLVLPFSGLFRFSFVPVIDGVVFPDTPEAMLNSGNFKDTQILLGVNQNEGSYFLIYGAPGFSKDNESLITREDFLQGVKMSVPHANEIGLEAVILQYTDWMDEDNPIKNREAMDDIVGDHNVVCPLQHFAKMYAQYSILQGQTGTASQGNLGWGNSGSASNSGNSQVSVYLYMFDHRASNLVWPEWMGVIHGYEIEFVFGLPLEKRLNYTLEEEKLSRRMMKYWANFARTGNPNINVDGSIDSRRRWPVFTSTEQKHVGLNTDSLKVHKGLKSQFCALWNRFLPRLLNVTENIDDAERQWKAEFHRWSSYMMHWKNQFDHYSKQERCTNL

SMILES | inhibition [1] | inhibition [2] | Activity (SH-SY5Y [3]) | Activity (HepG2) | other results
COc1ccc(C(=O)NCCCCC/C=[N+](\[O-])Cc2ccccc2)cc1OC | inactive | inactive | Non-Toxic | Non-Toxic | –
COc1cccc(C(=O)NCCCCC/C=[N+](\[O-])Cc2ccccc2)c1 | inactive | inactive | Non-Toxic | Non-Toxic | –
COc1cc(C(=O)NCCCCCCCCC/C=[N+](\[O-])C(C)(C)C)cc(OC)c1OC | inactive | – | Non-Toxic | Non-Toxic | –
COc1ccc(C(=O)NCCCCC/C=[N+](\[O-])C2CCCCC2)cc1 | inactive | inactive | Non-Toxic | Non-Toxic | –
COc1cc(C(=O)NCCCCCCC/C=[N+](\[O-])C(C)(C)C)cc(OC)c1OC | inactive | – | Non-Toxic | Non-Toxic | –
COc1cccc(C(=O)NCCCCC/C=[N+](\[O-])C2CCCCC2)c1 | inactive | inactive | Non-Toxic | Non-Toxic | –
O=C(NCCCCC/C=[N+](\[O-])C1CCCCC1)c1ccccc1 | inactive | inactive | Non-Toxic | Non-Toxic | –
COc1ccc(C(=O)NCCCCCCCCC/C=[N+](\[O-])C(C)(C)C)cc1OC | inactive | – | Non-Toxic | Non-Toxic | –
COc1cccc(C(=O)NCCCCC/C=[N+](\[O-])C(C)(C)C)c1 | inactive | – | Non-Toxic | Non-Toxic | –
COc1ccc(C(=O)NCCCCCCC/C=[N+](\[O-])C(C)(C)C)cc1OC | inactive | – | Non-Toxic | Non-Toxic | –
COc1cc(C(=O)NCCCCC/C=[N+](\[O-])Cc2ccccc2)cc(OC)c1OC | inactive | inactive | Non-Toxic | Non-Toxic | –
O=C(NCCCCC/C=[N+](\[O-])Cc1ccccc1)c1ccccc1 | inactive | inactive | Non-Toxic | Non-Toxic | –
COc1ccc(C(=O)NCCCCC/C=[N+](\[O-])C2CCCCC2)cc1OC | inactive | inactive | Non-Toxic | Non-Toxic | –
COc1ccc(C(=O)NCCCCC/C=[N+](\[O-])C(C)(C)C)cc1 | inactive | – | Non-Toxic | Non-Toxic | –
COc1cc(C(=O)NCCCCC/C=[N+](\[O-])C(C)(C)C)cc(OC)c1OC | inactive | – | 107 to 122% | Non-Toxic | Activity (SH-SY5Y [4]): inactive; Activity (SH-SY5Y [5]): inactive; inhibition [6]: Active; Activity (SH-SY5Y [7]): inactive; inhibition [8]: Active; Activity (SH-SY5Y [9]): inactive
COc1cc(C(=O)NCCCCC/C=[N+](\[O-])C2CCCCC2)cc(OC)c1OC | inactive | inactive | Non-Toxic | Non-Toxic | –
COc1ccc(C(=O)NCCCCC/C=[N+](\[O-])C(C)(C)C)cc1OC | inactive | – | 107 to 122% | Non-Toxic | inhibition [10]: Active; Activity (SH-SY5Y [4]): 44.3%; Activity (SH-SY5Y [5]): 20.7%; inhibition [11]: Active; Ki (Acetylcholinesterase): 5.2 µM; Activity (SH-SY5Y [7]): 50.3%; Activity (SH-SY5Y [12]): Dose-dependent effect; Activity (SH-SY5Y [9]): 32.9%
CC(C)(C)/[N+]([O-])=C/CCCCCNC(=O)c1ccccc1 | inactive | inactive | Non-Toxic | Non-Toxic | –
COc1ccc(C(=O)NCCCCC/C=[N+](\[O-])Cc2ccccc2)cc1 | inactive | inactive | Non-Toxic | Non-Toxic | –
